Experiment [1] deals with HCC78. Put plainly: Induction of apoptosis in human HCC78 cells assessed as viable cells level at 2.5 uM incubated fro 48 hrs by Annexin-V FITC and propidium iodide staining based flow cytometry (reference value: 80.8%). The class given is functional. On the technique in general: In flow cytometry, cells or beads pass a laser one at a time.
Experiment [2] deals with HCC78. Description: Induction of apoptosis in human HCC78 cells assessed as early apoptotic cells level at 2.5 uM incubated fro 48 hrs by Annexin-V FITC and propidium iodide staining based flow cytometry (reference value: 6.33%). In kind it is functional.
Experiment [3] has as its system HCC78. Description: Induction of apoptosis in human HCC78 cells assessed as late apoptotic cells level at 2.5 uM incubated fro 48 hrs by Annexin-V FITC and propidium iodide staining based flow cytometry (reference value: 13.8%). The class given is functional.
Experiment [4] relates to HCC78. Put plainly: Induction of apoptosis in human HCC78 cells assessed as necrotic cells level at 2.5 uM incubated fro 48 hrs by Annexin-V FITC and propidium iodide staining based flow cytometry (reference value: 0.06%). In kind it is functional.
Experiment [5] deals with T1, Proto-oncogene tyrosine-protein kinase ROS (Homo sapiens, UniProt P08922). Conditions: HCC78, 2.5 uM.
T1 sequence (P08922 whole entry): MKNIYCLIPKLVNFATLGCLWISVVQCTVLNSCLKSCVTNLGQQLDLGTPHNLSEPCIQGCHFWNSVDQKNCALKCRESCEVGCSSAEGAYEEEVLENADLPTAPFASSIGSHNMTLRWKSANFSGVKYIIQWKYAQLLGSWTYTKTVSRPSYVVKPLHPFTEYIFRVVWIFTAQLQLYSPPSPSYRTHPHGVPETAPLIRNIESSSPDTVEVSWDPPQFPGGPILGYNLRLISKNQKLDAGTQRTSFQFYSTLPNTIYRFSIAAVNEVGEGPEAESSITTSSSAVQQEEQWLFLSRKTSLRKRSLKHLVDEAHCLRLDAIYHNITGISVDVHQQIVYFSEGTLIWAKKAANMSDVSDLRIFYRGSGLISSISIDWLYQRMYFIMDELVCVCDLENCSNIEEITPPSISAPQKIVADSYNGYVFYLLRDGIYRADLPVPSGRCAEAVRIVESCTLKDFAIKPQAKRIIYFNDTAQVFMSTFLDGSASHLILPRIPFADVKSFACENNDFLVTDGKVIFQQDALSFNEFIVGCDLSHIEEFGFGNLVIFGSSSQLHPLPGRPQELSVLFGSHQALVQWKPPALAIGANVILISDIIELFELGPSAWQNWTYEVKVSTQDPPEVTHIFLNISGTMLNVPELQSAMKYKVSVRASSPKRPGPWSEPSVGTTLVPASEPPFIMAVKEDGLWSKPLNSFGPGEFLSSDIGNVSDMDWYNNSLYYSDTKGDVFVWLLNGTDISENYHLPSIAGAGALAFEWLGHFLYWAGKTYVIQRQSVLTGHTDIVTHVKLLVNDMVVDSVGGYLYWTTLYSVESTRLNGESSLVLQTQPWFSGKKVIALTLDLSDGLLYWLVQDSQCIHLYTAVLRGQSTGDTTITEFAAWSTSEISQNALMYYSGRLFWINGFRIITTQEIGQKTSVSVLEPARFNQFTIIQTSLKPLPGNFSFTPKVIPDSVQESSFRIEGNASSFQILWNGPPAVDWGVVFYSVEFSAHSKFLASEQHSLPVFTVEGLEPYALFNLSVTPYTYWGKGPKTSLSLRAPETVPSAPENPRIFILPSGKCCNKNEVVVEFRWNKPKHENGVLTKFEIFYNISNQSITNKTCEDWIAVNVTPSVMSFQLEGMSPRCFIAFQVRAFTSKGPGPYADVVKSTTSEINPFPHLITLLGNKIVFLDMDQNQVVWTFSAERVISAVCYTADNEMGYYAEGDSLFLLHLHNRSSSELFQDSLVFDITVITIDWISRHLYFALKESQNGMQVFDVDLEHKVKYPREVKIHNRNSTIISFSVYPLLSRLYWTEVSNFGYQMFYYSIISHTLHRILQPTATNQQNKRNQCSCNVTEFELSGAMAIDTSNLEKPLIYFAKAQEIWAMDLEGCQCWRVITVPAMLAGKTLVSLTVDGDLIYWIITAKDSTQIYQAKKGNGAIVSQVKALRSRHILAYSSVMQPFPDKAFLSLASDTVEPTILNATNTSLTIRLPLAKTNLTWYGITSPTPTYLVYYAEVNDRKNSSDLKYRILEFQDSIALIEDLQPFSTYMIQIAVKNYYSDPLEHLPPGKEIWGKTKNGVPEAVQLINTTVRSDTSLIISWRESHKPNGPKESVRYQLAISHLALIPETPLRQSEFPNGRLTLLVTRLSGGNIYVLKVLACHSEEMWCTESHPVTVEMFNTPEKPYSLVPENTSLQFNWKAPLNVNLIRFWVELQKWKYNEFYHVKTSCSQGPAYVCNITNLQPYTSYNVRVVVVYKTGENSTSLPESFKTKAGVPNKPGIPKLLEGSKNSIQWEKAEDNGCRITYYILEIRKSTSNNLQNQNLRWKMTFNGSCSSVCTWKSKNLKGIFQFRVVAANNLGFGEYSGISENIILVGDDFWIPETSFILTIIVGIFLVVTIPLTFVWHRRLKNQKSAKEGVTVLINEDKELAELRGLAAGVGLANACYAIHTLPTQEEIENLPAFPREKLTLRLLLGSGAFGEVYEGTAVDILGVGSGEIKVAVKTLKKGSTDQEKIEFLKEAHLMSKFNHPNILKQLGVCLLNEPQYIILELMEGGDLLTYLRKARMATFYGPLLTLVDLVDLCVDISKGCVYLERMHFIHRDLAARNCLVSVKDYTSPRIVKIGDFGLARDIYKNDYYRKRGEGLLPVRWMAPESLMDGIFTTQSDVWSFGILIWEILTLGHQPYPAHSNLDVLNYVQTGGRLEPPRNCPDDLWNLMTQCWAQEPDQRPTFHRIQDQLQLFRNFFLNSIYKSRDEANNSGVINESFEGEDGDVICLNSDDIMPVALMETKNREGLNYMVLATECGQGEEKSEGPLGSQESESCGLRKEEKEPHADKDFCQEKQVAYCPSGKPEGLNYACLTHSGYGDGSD
Experiment [6] addresses T1, Proto-oncogene tyrosine-protein kinase ROS. The settings on record: HCC78, 2.5 uM. The source holds these as a separate data set.
For experiment [7] the target is unchanged. Conditions: HCC78, 2.5 uM. The source holds these as a separate data set.
For experiment [8] the target is unchanged. Conditions: HCC78, 2.5 uM. The source holds these as a separate data set.
Experiment [9] shares this target. Description: Inhibition of ROS1 (unknown origin) using poly (Glu,Tyr)4:1 substrate and ATP incubated for 60 mins by ELISA. An outline of the steps: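 Purified recombinant ROS1 on poly(Glu,Tyr)4:1-coated wells (20 μg/ml coating). Reaction run in HEPES pH 7.4 buffer with MgCl2, MnCl2, Na3VO4 and DTT, with 10 μmol/l ATP solution and compound in 1% DMSO, 60 min at 37 °C. Phosphotyrosine detected by PY99 antibody, then HRP anti-mouse IgG and o-phenylenediamine, read at A490. Inhibition calculated as % of DMSO control. IC50 derived from curves in two experiments.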

The subject of experiment [10] is HCC78. Description: Cytotoxicity in human HCC78 cells assessed as reduction in cell viability incubated for 72 hrs by MTT assay. In kind it is functional, cell-based. Conditions: HCC78, 72 h. The essentials:
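3000 cells per well, allowed to adhere overnight, then exposed to DMSO or a concentration series for 72 h. MTT (5 mg/ml stock) added for a further 4 h, and crystals dissolved in 10% SDS/0.1 mM HCl. A570 read. Viability expressed relative to untreated controls from at least 3 independent experiments. HCC78 cells were grown in RPMI-1640 with 10% FBS and penicillin/streptomycin at 37 °C under 5% CO2.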

The subject of a further experiment is CCD 19Lu. Description: Cytotoxicity in human CCD-19Lu cells assessed as reduction in cell viability incubated for 72 hrs by MTT assay. The class given is cell-based. (Formazan colour is commonly taken as a measure of viable cells.)
Experiment [11] deals with HCC78. Description: Induction of apoptosis in human HCC78 cells incubated fro 48 hrs by Annexin-V FITC and propidium iodide staining based flow cytometry. In kind it is functional, cell-based.
The subject of experiment [12] is HCC78. Put plainly: Induction of apoptosis in human HCC78 cells assessed as viable cells level at 5 nM incubated fro 48 hrs by Annexin-V FITC and propidium iodide staining based flow cytometry (reference value: 80.8%). The class given is functional.
Experiment [13] deals with HCC78. Description: Induction of apoptosis in human HCC78 cells assessed as early apoptotic cells level at 5 nM incubated fro 48 hrs by Annexin-V FITC and propidium iodide staining based flow cytometry (reference value: 6.33%). In kind it is functional.
The subject of experiment [14] is HCC78. Put plainly: Induction of apoptosis in human HCC78 cells assessed as late apoptotic cells level at 5 nM incubated fro 48 hrs by Annexin-V FITC and propidium iodide staining based flow cytometry (reference value: 13.8%). The class given is functional.
Experiment [15] concerns HCC78. Description: Induction of apoptosis in human HCC78 cells assessed as necrotic cells level at 5 nM incubated fro 48 hrs by Annexin-V FITC and propidium iodide staining based flow cytometry (reference value: 0.06%). The class given is functional.
Experiment [16] deals with HCC78. Description: Induction of apoptosis in human HCC78 cells assessed as viable cells level at 10 nM incubated fro 48 hrs by Annexin-V FITC and propidium iodide staining based flow cytometry (reference value: 80.8%). In kind it is functional.
The subject of experiment [17] is HCC78. Put plainly: Induction of apoptosis in human HCC78 cells assessed as early apoptotic cells level at 10 nM incubated fro 48 hrs by Annexin-V FITC and propidium iodide staining based flow cytometry (reference value: 6.33%). The class given is functional.
Experiment [18] relates to HCC78. Description: Induction of apoptosis in human HCC78 cells assessed as late apoptotic cells level at 10 nM incubated fro 48 hrs by Annexin-V FITC and propidium iodide staining based flow cytometry (reference value: 13.8%). The class given is functional.
Experiment [19] deals with HCC78. Description: Induction of apoptosis in human HCC78 cells assessed as necrotic cells level at 10 nM incubated fro 48 hrs by Annexin-V FITC and propidium iodide staining based flow cytometry (reference value: 0.06%). In kind it is functional.
Experiment [20] relates to HCC78. Description: Induction of apoptosis in human HCC78 cells assessed as viable cells level at 20 nM incubated fro 48 hrs by Annexin-V FITC and propidium iodide staining based flow cytometry (reference value: 80.8%). The class given is functional.
The subject of experiment [21] is HCC78. Description: Induction of apoptosis in human HCC78 cells assessed as early apoptotic cells level at 20 nM incubated fro 48 hrs by Annexin-V FITC and propidium iodide staining based flow cytometry (reference value: 6.33%). In kind it is functional.
In experiment [22] the test system is HCC78. Put plainly: Induction of apoptosis in human HCC78 cells assessed as late apoptotic cells level at 20 nM incubated fro 48 hrs by Annexin-V FITC and propidium iodide staining based flow cytometry (reference value: 13.8%). The class given is functional.
The test system of experiment [23] is HCC78. Description: Induction of apoptosis in human HCC78 cells assessed as necrotic cells level at 20 nM incubated fro 48 hrs by Annexin-V FITC and propidium iodide staining based flow cytometry (reference value: 0.06%). The class given is functional.
Experiment [24] concerns the target T1, Proto-oncogene tyrosine-protein kinase ROS. Description: Inhibition of ROS1 phosphorylation in human HCC78 cells incubated for 48 hrs by Western blot method. The class given is cell-based. An outline of the steps: (§1)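 HCC78 cells plated overnight in 6-well plates, treated for 48 h, then lysed in RIPA buffer with protease/phosphatase inhibitors. Equal protein loaded for SDS-PAGE and transferred to nitrocellulose. Blocked in 5% milk/TBST, probed overnight at 4 °C for p-ROS1, ROS1, p-STAT3, STAT3, p-AKT, AKT, p-ERK, ERK and GAPDH, and detected with fluorescent secondary antibodies on an infrared scanner.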
(In western blotting, separated proteins are transferred to a membrane and probed.)

For experiment [25] the target is unchanged. Description: Inhibition of ROS1 in human HCC78 cells assessed as reduction in STAT3 phosphorylation incubated for 48 hrs by Western blot method. The class given is cell-based. An outline of the steps: as §1
The target is the same in experiment [26]. Description: Inhibition of ROS1 in human HCC78 cells assessed as reduction in AKT phosphorylation incubated for 48 hrs by Western blot method. The class given is cell-based. An outline of the steps:
as §1

Experiment [27] has the same target. Put plainly: Inhibition of ROS1 in human HCC78 cells assessed as reduction in ERK phosphorylation incubated for 48 hrs by Western blot method. In kind it is cell-based. The essentials:
as §1

The source made the active and inactive calls. The calls are words filed in the database; no cut-off is given here.

`C[C@@H](Oc1cc(-c2cnn(C3CCNCC3)c2)cnc1N)c1c(Cl)ccc(F)c1Cl` [CRIZOTINIB]: the Activity in the experiment on HCC78 [1] was found to be 45.9%; with HCC78 [2] it was 27.3%; in the experiment with HCC78 [3], 27.2%; in the experiment on HCC78 [4], 0.662%. Further, the inhibition result in experiment [5], in experiment [6], in [7] and in experiment [8] was “Active” each time.

Regarding `O=C1c2c(O)ccc(O)c2C(=O)c2c(NCCNCCO)ccc(NCCNCCO)c21` [MITOXANTRONE], the IC50 (as a rule, the point on the concentration scale where inhibition reaches its midpoint) in experiment [9] was 3000 nM; in the experiment on HCC78 [10], 13.8 nM; in the experiment on CCD 19Lu, greater than 160 nM. Further, the Activity entry with HCC78 [11] was “Dose-dependent effect”; with HCC78 [12] it was 66.6%; in the experiment with HCC78 [13], 16.4%; in the experiment on HCC78 [14], 16.9%; with HCC78 [15], 0.089%; with HCC78 [16], 66.7%. Besides, the Activity with HCC78 [17] was found to be 18.6%; with HCC78 [18] it was 18.7%; in the experiment with HCC78 [19], 0.076%; with HCC78 [20], 63.8%; in the experiment on HCC78 [21], 19.7%; with HCC78 [22], 17.2%. In the experiment with HCC78 [23], the Activity is given as 0.048%. Besides, the inhibition result in [24], in experiment [25], in experiment [26] and in experiment [27] was “Dose-dependent effect” throughout.
